Inhibitor concentration tested (near solubility limit), solubility and Ki data for 19 compounds are collected here from ChEMBL document CHEMBL1123928, “Inhibition of human sputum elastase by substituted 2-pyrones” (J Med Chem, 1987).

Values after ≈ are worked out from the molar mass of the structure shown.

The target in one data set is pancreatic elastase (Sus scrofa, UniProt P00772+P08419). Description: Solubility against porcine pancreatic elastase. It counts as ADME, protein assay. To be noted: pig. Summed up: (§1)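 Single-point screen run under the HSE assay conditions (0.1 M HEPES, 0.5 M NaCl, 14.8% Me2SO, pH 7.5, 37 °C). One inhibitor concentration near its solubility limit: 25, 10, 1000 or 200 μM depending on compound. One substrate concentration at 0.29 Km; porcine elastase Km 2600 μM. Each run at least twice; p-nitrophenol read at 400 nm.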

For data set [1], the target named is T1, trypsin (Serine protease 1) (Bos taurus, UniProt P00760).
T1 sequence (P00760 whole entry): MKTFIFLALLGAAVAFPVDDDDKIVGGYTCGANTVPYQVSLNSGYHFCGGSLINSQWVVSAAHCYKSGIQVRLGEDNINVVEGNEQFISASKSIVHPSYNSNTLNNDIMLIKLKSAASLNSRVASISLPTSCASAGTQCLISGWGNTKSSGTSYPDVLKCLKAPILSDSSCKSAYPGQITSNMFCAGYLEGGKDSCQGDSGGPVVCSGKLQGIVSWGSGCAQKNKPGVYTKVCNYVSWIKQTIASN
Description: Solubility against bovine trypsin. It counts as ADME. Particulars: cattle. Summed up:
as §1

In data set [2] the test system is alpha-chymotrypsin. Description: (§2) Solubility against bovine alpha-chymotrypsin. It counts as ADME, organism-based, Bos taurus. To be noted: cattle. The procedure, abridged: as §1
Data set [3] deals with alpha-chymotrypsin. The data set is described as §2. Particulars: cattle. It counts as ADME, Bos taurus. The procedure, abridged: as §1
Another data set deals with T2, Neutrophil elastase (Homo sapiens, UniProt P08246).
T2 sequence (P08246 whole entry): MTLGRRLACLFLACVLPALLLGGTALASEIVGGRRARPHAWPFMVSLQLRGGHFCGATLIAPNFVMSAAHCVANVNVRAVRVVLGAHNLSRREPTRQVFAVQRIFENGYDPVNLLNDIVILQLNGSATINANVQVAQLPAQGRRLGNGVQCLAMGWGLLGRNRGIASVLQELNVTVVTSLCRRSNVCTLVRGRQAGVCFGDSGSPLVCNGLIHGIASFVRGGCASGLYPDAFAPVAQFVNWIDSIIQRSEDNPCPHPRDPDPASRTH
The experiment in a line: (§3) Evaluated for inhibition of the human sputum elastase (HSE). Summed up: (§4)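 HSE from sputum prepared in 50 mM NaOAc/0.45 M NaCl pH 5.5. Assay in 0.1 M HEPES, 0.5 M NaCl, 14.8% Me2SO, pH 7.5, 37 °C. Inhibitor at two or more concentrations (4–250 μM depending on compound). […] Ki from Hanes–Woolf plots with Dixon-type replots.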

Data set [4] in a line: Evaluated for Non-competitive inhibition of the human sputum elastase (HSE). Summed up: as §4
A short description of data set [5]: Evaluated for uncompetitive inhibition of the human sputum elastase (HSE). The procedure, abridged:
as §4

The nature of data set [6]: Evaluated for inhibition of the human sputum elastase (HSE) at 1000 micro M; No activity.
The nature of data set [7]: as §3. It counts as functional. The procedure, abridged:
as §4

The solubility is the dissolved amount per volume that the medium holds. Read a low solubility as a poorly soluble substance. Usually Ki stands for the dissociation constant of the complex between target and ligand, obtained from inhibition or displacement. Read a high Ki as weaker binding.

As to `CCCCCCCCCCCC(=O)c1c(O)cc(CCCCCCCCCCC)oc1=O`, the inhibitor concentration tested (near solubility limit) against pancreatic elastase was 10 µM. Also, the solubility (in [1]; in the data set with alpha-chymotrypsin [2]) was 10 µM (≈ 4.49 µg/mL) in each case.

`CCCCCOC(=O)C(=O)/C=C1\C=C(OC)C=C(O)O1`: the inhibitor concentration tested (near solubility limit) in the data set on alpha-chymotrypsin [3] and against pancreatic elastase was 200 µM in each case. This compound had a Ki at Neutrophil elastase of 410 µM. In data set [1], this compound registered a solubility of 200 µM (≈ 56.5 µg/mL).

As to `CCCCOC(=O)C(=O)/C=C1\C=C(OC)C=C(O)O1`, the inhibitor concentration tested (near solubility limit) with alpha-chymotrypsin [3] and on pancreatic elastase was 200 µM throughout. Besides, the Ki at Neutrophil elastase was 350 µM. The same compound came in with a solubility in data set [1] of 200 µM (≈ 53.7 µg/mL).

Consider `CCCCCCCC(=O)c1c(O)cc(C)oc1=O`, for which the inhibitor concentration tested (near solubility limit) with alpha-chymotrypsin [3] and at pancreatic elastase was 200 µM in each case. In addition, in data set [1], the solubility came out at 200 µM (≈ 50.5 µg/mL). Also, the Ki in data set [4] was 400 µM.

For the compound `CCCCCCCc1cc(OC)cc(=O)o1`, the inhibitor concentration tested (near solubility limit) with alpha-chymotrypsin [3] and against pancreatic elastase was 200 µM throughout. Further, the concentration in solution in data set [1] (solubility) was 200 µM (≈ 44.9 µg/mL). In data set [5], this compound showed a Ki of 140 µM.

In the case of `COC1=C/C(=C\C(=O)C(=O)O)OC(O)=C1`, the inhibitor concentration tested (near solubility limit) in the data set with alpha-chymotrypsin [3] and on pancreatic elastase was 1000 µM throughout. Also, the Ki entry in [6] is on record as “No inhibitory activity”. The same compound returned a solubility in [1] of 1000 µM (≈ 212 µg/mL).

In the case of `CCCCCC(=O)c1c(O)cc(CCCCC)oc1=O`, the inhibitor concentration tested (near solubility limit) in the data set with alpha-chymotrypsin [3] and against pancreatic elastase was 25 µM in each case. The compound also had a solubility in data set [1] of 25 µM (≈ 7.01 µg/mL). In addition, the Ki in data set [4] amounted to 67 µM.

For `CCCCCC(=O)c1c(O)cc(C)oc1=O`, the inhibitor concentration tested (near solubility limit) with alpha-chymotrypsin [3] and against pancreatic elastase was 200 µM each time. The compound further showed a solubility in [1] of 200 µM (≈ 44.9 µg/mL). This compound registered an inhibition constant (Ki) in [4] of 2000 µM.

In the case of `CCCCCCCCCCCC(=O)c1c(O)cc(C)oc1=O`, the inhibitor concentration tested (near solubility limit) with alpha-chymotrypsin [3] and on pancreatic elastase was 200 µM in each case. In data set [1], the solubility was 200 µM (≈ 61.7 µg/mL). For the same compound, the affinity in data set [4], expressed as Ki, was 54 µM.

Take `CCCCCCCc1cc(O)cc(=O)o1`: the inhibitor concentration tested (near solubility limit) in the data set on alpha-chymotrypsin [3] and against pancreatic elastase was 200 µM throughout. This compound also displayed a Ki at Neutrophil elastase of 1100 µM. Besides, the solubility in data set [1] amounted to 200 µM (≈ 42.1 µg/mL).

Regarding `CCCCCCCCC(=O)c1c(O)cc(CCCCCCCC)oc1=O`, the inhibitor concentration tested (near solubility limit) with alpha-chymotrypsin [3] and on pancreatic elastase was 25 µM each time. For the same compound, the Ki at Neutrophil elastase was 4.6 µM. This compound also had a solubility in [1] of 25 µM (≈ 9.11 µg/mL).

On to `CCCCCc1cc(O)cc(=O)o1`, for which the inhibitor concentration tested (near solubility limit) in the data set with alpha-chymotrypsin [3] and at pancreatic elastase was 200 µM in each case. The compound also displayed a Ki at Neutrophil elastase of 1700 µM. Further, the solubility in data set [1] was 200 µM (≈ 36.4 µg/mL).

In the case of `CCCCCCCCCCCc1cc(O)cc(=O)o1`, the inhibitor concentration tested (near solubility limit) in the data set on alpha-chymotrypsin [3] and against pancreatic elastase was 200 µM throughout. In addition, the concentration in solution in [1] (solubility) came to 200 µM (≈ 53.3 µg/mL). The same compound registered a Ki in data set [7] of 83 µM.

As for `CCCCCCCCCC(=O)c1c(O)cc(CCCCCCCCC)oc1=O`, the inhibitor concentration tested (near solubility limit) with alpha-chymotrypsin [3] and at pancreatic elastase was 25 µM throughout. On Neutrophil elastase, this compound registered a Ki of 7.9 µM. The same compound displayed a solubility in data set [1] of 25 µM (≈ 9.81 µg/mL).

With `CCCCCCCC(=O)c1c(O)cc(CCCCCCC)oc1=O`, the inhibitor concentration tested (near solubility limit) with alpha-chymotrypsin [3] and at pancreatic elastase was 25 µM throughout. At Neutrophil elastase, the Ki amounted to 15 µM. Besides, the concentration in solution in data set [1] (solubility) came to 25 µM (≈ 8.41 µg/mL).

As for `CCOC(=O)C(=O)/C=C1\C=C(OC)C=C(O)O1`, the inhibitor concentration tested (near solubility limit) in the data set on alpha-chymotrypsin [3] and at pancreatic elastase was 200 µM throughout. Also, the Ki at Neutrophil elastase stood at 120 µM. This compound also came in with a solubility in [1] of 200 µM (≈ 48 µg/mL).

Take `CCCCCCCCCc1cc(O)cc(=O)o1`: the inhibitor concentration tested (near solubility limit) in the data set on alpha-chymotrypsin [3] and against pancreatic elastase was 200 µM each time. Further, the affinity at Neutrophil elastase, expressed as Ki, was 400 µM. This compound had a solubility in data set [1] of 200 µM (≈ 47.7 µg/mL).

As to `CCCCCCCCCc1cc(OC)cc(=O)o1`, the inhibitor concentration tested (near solubility limit) in the data set with alpha-chymotrypsin [3] and against pancreatic elastase was 200 µM each time. In data set [1], this compound yielded a solubility of 200 µM (≈ 50.5 µg/mL). This compound displayed a Ki in data set [5] of 130 µM.

Consider `CCCCCCCCCC(=O)c1c(O)cc(C)oc1=O`, for which the inhibitor concentration tested (near solubility limit) in the data set with alpha-chymotrypsin [3] and against pancreatic elastase was 200 µM throughout. In addition, the solubility in [1] stood at 200 µM (≈ 56.1 µg/mL). The compound also showed a Ki in data set [4] of 250 µM.
